The values that follow come from PubChem BioAssay AID623895 (Broad Institute, 2012).

Each structure is given as a SMILES string. Active and inactive are the calls of the source.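 Rule for the calls: active = compounds with an ATP-loss curve whose half-maximal dose stays within twice the top dose, in every run; inconclusive = mixed run calls, weak flat effects or poor fits; inactive = the rest, including opposite-direction effects.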

System in the first experiment: not listed separately
Nature of the experiment: viability loss of SR-BI expressing CHO cells – cell-based, 24 h, ATP luminescence, dry powder, set 6, cytotoxicity control for SR-BI HDL uptake inhibitor project, dose response (AID 623895). The following applies: ldlA[mSR-BI] CHO cells viability, ATP luminescence, 24 h; at 35 µM (top of the series). The method in brief:
(§1)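 Material: ldlA[mSR-BI] cells; Input: 4,000 cells per well; Measured by: cell Titer Glo luminescence reporting cellular ATP; Schedule: 24 h at 37 °C, read after 10 min; Dosing: Eight-point compound dose series.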
In the case of `C[C@@H]1CN([C@H](C)CO)C(=O)c2cc(NC(=O)C3CC3)ccc2O[C@H]1CN(C)S(=O)(=O)c1ccc(Cl)cc1`, the activity change, negative = cytotoxicity was -13% (inactive).

On to `COc1ccc2c(c1)CC(C1(O)C(=O)N(C)c3ccccc31)C2=O` (configuration not stated), for which the activity change, negative = cytotoxicity was -9.47% (inactive).

For the molecule `C[C@@H]1CN([C@H](C)CO)C(=O)c2cc(NC(=O)CCCN(C)C)ccc2O[C@H]1CN(C)S(=O)(=O)c1ccc(Cl)cc1`, the activity change, negative = cytotoxicity was 15.7% (inactive).

In the case of `C[C@@H]1CN([C@H](C)CO)C(=O)c2cc(NC(=O)Cc3cn(C)c4ccccc34)ccc2O[C@H]1CN(C)Cc1ccccc1`, the activity change, negative = cytotoxicity was -31.2% (inactive).

In the case of `C[C@@H]1CN([C@H](C)CO)C(=O)c2cc(NC(=O)Cc3cn(C)c4ccccc34)ccc2O[C@H]1CN(C)C`, the activity change, negative = cytotoxicity is 6.87% (inactive).

In the case of `O=C1C2C3C=CC(C3)C2C(=O)N1c1cccc(N2C(=O)C3C4C=CC(C4)C3C2=O)n1` (configuration not stated), the activity change, negative = cytotoxicity is -8.55% (inactive).

As for `COc1ccc(NC(=O)Nc2ccc3c(c2)C(=O)N([C@H](C)CO)C[C@@H](C)[C@H](CN(C)S(=O)(=O)c2ccc(Cl)cc2)O3)cc1`, the activity change, negative = cytotoxicity is -15.6% (inactive).

Turning to `Cc1ccccc1-c1ccc2c(c1)O[C@@H](CN(C)C(=O)Nc1ccc(F)cc1)[C@H](C)CN([C@@H](C)CO)S2(=O)=O`, the activity change, negative = cytotoxicity was -23.7% (inactive).

On to `C[C@@H]1CN([C@H](C)CO)C(=O)c2cc(NC(=O)Cc3cn(C)c4ccccc34)ccc2O[C@H]1CN(C)S(C)(=O)=O`, for which the activity change, negative = cytotoxicity is -4.79% (inactive).

As for `O=C(C[C@@H]1CC[C@@H](NC(=O)CC2CC2)[C@H](CO)O1)NCc1ccc(Cl)cc1`, the activity change, negative = cytotoxicity was -2.93% (inactive).

On to `Cc1ccccc1-c1ccc2c(c1)O[C@H](CN(C)C(=O)Nc1ccc(F)cc1)[C@H](C)CN([C@H](C)CO)S2(=O)=O`, for which the activity change, negative = cytotoxicity is -28.5% (inactive).

Turning to `C[C@@H]1CN([C@H](C)CO)C(=O)c2cc(NC(=O)Cc3cn(C)c4ccccc34)ccc2O[C@H]1CN(C)S(=O)(=O)c1cn(C)cn1`, the activity change, negative = cytotoxicity is -6.33% (inactive).

As for `C[C@@H]1CN([C@H](C)CO)C(=O)c2cc(NC(=O)Cc3cn(C)c4ccccc34)ccc2O[C@@H]1CN(C)S(=O)(=O)c1ccc(Cl)cc1`, the activity change, negative = cytotoxicity was -21.3% (inactive).

For `C[C@@H]1CN([C@H](C)CO)C(=O)c2cc(NC(=O)Cc3cn(C)c4ccccc34)ccc2O[C@H]1CN(C)CC1CCCCC1`, the activity change, negative = cytotoxicity was -22.1% (inactive).

As for `C[C@H](CO)N1C[C@H](C)[C@H](CN(C)CC2CCCCC2)Oc2c(NS(=O)(=O)c3cn(C)cn3)cccc2C1=O`, the activity change, negative = cytotoxicity is 5.52% (inactive).

For `C[C@@H]1CN([C@H](C)CO)C(=O)c2cc(NC(=O)Cc3cn(C)c4ccccc34)ccc2O[C@H]1CN(C)Cc1ccncc1`, the activity change, negative = cytotoxicity is -16.9% (inactive).

`CC(C)CN(C(=O)COC(=O)C12CC3CC(CC(O)(C3)C1)C2)C1CCS(=O)(=O)C1` (configuration not stated): the activity change, negative = cytotoxicity is -14.1% (inactive).

For the molecule `C[C@@H]1CN([C@H](C)CO)C(=O)c2cc(NC(=O)C3CCOCC3)ccc2O[C@H]1CN(C)S(=O)(=O)c1ccc(Cl)cc1`, the activity change, negative = cytotoxicity is -5.21% (inactive).

As to `C[C@H]1CN([C@@H](C)CO)C(=O)c2cc(NC(=O)Cc3cn(C)c4ccccc34)ccc2O[C@@H]1CN(C)S(=O)(=O)c1ccc(Cl)cc1`, the activity change, negative = cytotoxicity was -20.1% (inactive).

With `C[C@H](CO)N1C[C@H](C)[C@H](CN(C)S(=O)(=O)c2ccc(Cl)cc2)Oc2ccc(NC(=O)Cc3cn(C)c4ccccc34)cc2C1=O`, the activity change, negative = cytotoxicity was -19.8% (inactive).

For `Cc1noc(C)c1NC(=O)N(C)C[C@@H]1Oc2ccc(NC(=O)Cc3cn(C)c4ccccc34)cc2C(=O)N([C@H](C)CO)C[C@H]1C`, the activity change, negative = cytotoxicity is 10.5% (inactive).

For `C[C@@H]1CN([C@H](C)CO)C(=O)c2cc(NC(=O)Cc3cn(C)c4ccccc34)ccc2O[C@H]1CN(C)C(=O)Nc1ccc2c(c1)OCO2`, the activity change, negative = cytotoxicity was 7.49% (inactive).

As for `C[C@@H]1CN([C@H](C)CO)C(=O)c2cc(NC(=O)Cc3cn(C)c4ccccc34)ccc2O[C@H]1CN(C)C(=O)Nc1ccc(C(F)(F)F)cc1`, the activity change, negative = cytotoxicity was -31.9% (inactive).

For `C[C@@H]1CN([C@H](C)CO)C(=O)c2cc(NC(=O)C3CCCCC3)ccc2O[C@H]1CN(C)C(=O)c1ccc(Cl)cc1`, the activity change, negative = cytotoxicity is -24.6% (inactive).

For `C[C@@H]1CN([C@H](C)CO)C(=O)c2cc(NC(=O)Nc3cccc4ccccc34)ccc2O[C@H]1CN(C)S(=O)(=O)c1ccc(Cl)cc1`, the activity change, negative = cytotoxicity was -10.4% (inactive).

On to `COc1ccc(-c2nnn(CC(=O)N(C3CCCCC3)C(C)C(=O)NC3CCCCC3)n2)cc1OC` (configuration not stated), for which the activity change, negative = cytotoxicity was -9.26% (inactive).

With `C[C@@H]1CN([C@H](C)CO)C(=O)c2cc(NC(=O)Cc3cn(C)c4ccccc34)ccc2O[C@H]1CN(C)C(=O)NC1CCCCC1`, the activity change, negative = cytotoxicity was 5.85% (inactive).

As for `C[C@@H]1CN([C@H](C)CO)C(=O)c2cc(NC(=O)Nc3ccccc3)ccc2O[C@H]1CN(C)S(=O)(=O)c1ccc(Cl)cc1`, the activity change, negative = cytotoxicity is -34.8% (inactive).

For `C[C@@H]1CN([C@H](C)CO)C(=O)c2cc(NC(=O)Cc3cn(C)c4ccccc34)ccc2O[C@H]1CN(C)S(=O)(=O)c1ccc(F)cc1`, the activity change, negative = cytotoxicity is -29.1% (inactive).

With `COc1ccc(CN(C)C[C@@H]2Oc3ccc(NC(=O)Cc4cn(C)c5ccccc45)cc3C(=O)N([C@H](C)CO)C[C@H]2C)cc1`, the activity change, negative = cytotoxicity was -17.6% (inactive).

`O=C(C[C@H]1CC[C@H](NC(=O)CC2CC2)[C@@H](CO)O1)NCc1ccc(Cl)cc1`: the activity change, negative = cytotoxicity is -5.27% (inactive).

`CCCNC(=O)N(C)C[C@@H]1Oc2cc(-c3cncnc3)ccc2S(=O)(=O)N([C@@H](C)CO)C[C@@H]1C`: the activity change, negative = cytotoxicity is -5.43% (inactive).

Take `C[C@@H]1CN([C@H](C)CO)C(=O)c2cc(NC(=O)CCC(F)(F)F)ccc2O[C@H]1CN(C)S(=O)(=O)c1ccc(Cl)cc1`: the activity change, negative = cytotoxicity is -19.4% (inactive).

In the case of `C[C@H](CO)N1C[C@H](C)[C@H](CN(C)C)Oc2c(NS(C)(=O)=O)cccc2C1=O`, the activity change, negative = cytotoxicity was 4.96% (inactive).

With `COc1ccc(S(=O)(=O)Nc2ccc3c(c2)C(=O)N([C@H](C)CO)C[C@@H](C)[C@H](CN(C)S(=O)(=O)c2ccc(Cl)cc2)O3)cc1`, the activity change, negative = cytotoxicity was -22.9% (inactive).

Regarding `C[C@@H]1CN([C@H](C)CO)C(=O)c2cc(NS(=O)(=O)c3ccc(F)cc3)ccc2O[C@H]1CN(C)S(=O)(=O)c1ccc(Cl)cc1`, the activity change, negative = cytotoxicity is -2.92% (inactive).

`CNC[C@@H]1OCCCC[C@@H](C)Oc2ccc(NS(=O)(=O)c3ccc(Cl)cc3)cc2C(=O)N([C@H](C)CO)C[C@H]1C`: the activity change, negative = cytotoxicity is -5.46% (inactive).

As for `C[C@@H]1CN([C@H](C)CO)C(=O)c2cc(NC(=O)Cc3cn(C)c4ccccc34)ccc2O[C@H]1CN(C)Cc1ccc(-c2ccccc2)cc1`, the activity change, negative = cytotoxicity was -34.9% (inactive).

`C[C@@H]1CN([C@H](C)CO)C(=O)Cc2cc(NC(=O)Cc3cn(C)c4ccccc34)ccc2O[C@H]1CN(C)S(=O)(=O)c1ccc(F)cc1`: the activity change, negative = cytotoxicity is -0.321% (inactive).

The next experiment has as its system ldlA[mSR-BI] CHO cells viability, ATP luminescence, 24 h. Described as above.
Conditions: not given
The method in brief:
as §1
On to `CCCCCCC1CCC/C1=N\NC(N)=S` (configuration not stated), for which the AC50 was 3.81 µM.

In the case of `COc1c(NC(=O)C(=O)c2ccc(OCCN3CCOCC3)c3ccccc23)cc(C(C)(C)C)cc1NS(C)(=O)=O`, the AC50 was 34.3 µM.

Regarding `C[C@@H]1CN([C@H](C)CN(C)C)C(=O)c2cc(NC(=O)Cc3cn(C)c4ccccc34)ccc2O[C@H]1CN(C)S(=O)(=O)c1ccc(Cl)cc1`, the AC50 was 15.3 µM.
